The source of these data is ChEMBL document CHEMBL1129264, “Mercaptoacyl dipeptides as orally active dual inhibitors of angiotensin-converting enzyme and neutral endopeptidase” (1996).

Structures are written as SMILES.

Assay [1] concerns the target T1, Angiotensin-converting enzyme (Rattus norvegicus) (UniProt P47820).
T1 sequence (whole entry): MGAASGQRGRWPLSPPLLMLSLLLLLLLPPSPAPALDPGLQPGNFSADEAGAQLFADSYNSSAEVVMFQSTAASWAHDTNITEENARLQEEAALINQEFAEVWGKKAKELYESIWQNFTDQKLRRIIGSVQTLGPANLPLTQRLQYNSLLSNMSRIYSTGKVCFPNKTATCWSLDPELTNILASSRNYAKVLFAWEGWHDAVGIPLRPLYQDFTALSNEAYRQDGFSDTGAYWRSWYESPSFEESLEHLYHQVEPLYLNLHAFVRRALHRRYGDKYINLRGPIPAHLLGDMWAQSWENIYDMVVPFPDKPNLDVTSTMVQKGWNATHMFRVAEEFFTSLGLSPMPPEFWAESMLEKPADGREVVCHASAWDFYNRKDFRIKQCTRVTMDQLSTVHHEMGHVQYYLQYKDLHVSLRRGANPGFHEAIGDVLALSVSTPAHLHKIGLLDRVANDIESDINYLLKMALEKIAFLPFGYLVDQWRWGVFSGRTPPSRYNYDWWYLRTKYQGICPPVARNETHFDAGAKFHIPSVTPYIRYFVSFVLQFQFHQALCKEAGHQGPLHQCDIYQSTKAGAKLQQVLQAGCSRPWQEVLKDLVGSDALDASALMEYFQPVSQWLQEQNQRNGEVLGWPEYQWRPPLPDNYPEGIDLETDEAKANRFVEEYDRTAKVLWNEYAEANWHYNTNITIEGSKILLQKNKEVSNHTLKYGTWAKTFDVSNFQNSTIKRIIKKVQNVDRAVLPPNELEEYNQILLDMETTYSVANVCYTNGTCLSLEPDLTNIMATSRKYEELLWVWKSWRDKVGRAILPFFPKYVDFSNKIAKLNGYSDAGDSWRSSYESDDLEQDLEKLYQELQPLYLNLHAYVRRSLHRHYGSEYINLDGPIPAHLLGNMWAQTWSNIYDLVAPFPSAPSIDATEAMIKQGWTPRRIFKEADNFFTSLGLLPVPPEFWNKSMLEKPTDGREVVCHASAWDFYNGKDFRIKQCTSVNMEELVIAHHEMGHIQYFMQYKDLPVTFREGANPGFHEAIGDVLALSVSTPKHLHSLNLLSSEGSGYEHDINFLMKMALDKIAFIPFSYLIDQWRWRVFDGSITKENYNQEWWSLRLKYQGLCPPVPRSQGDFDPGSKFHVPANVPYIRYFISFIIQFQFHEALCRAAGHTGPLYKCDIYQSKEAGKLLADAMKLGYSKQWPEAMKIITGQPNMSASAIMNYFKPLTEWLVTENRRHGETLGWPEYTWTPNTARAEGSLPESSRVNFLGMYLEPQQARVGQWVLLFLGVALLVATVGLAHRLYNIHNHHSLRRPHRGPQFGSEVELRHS
Put plainly: Compound was tested for plasma inhibition of Angiotensin I converting enzyme activity in the conscious rat. Expressed as Inhibition of AI pressor response at 6 hr at a dose of 12.4 mg/kg po. It counts as organism-based. Further details: dose 12.4 mg/kg. The essentials:
(§1)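 Male conscious normotensive Sprague-Dawley rats (275-390 g), prepared under methohexital sodium (75 mg/kg ip) with femoral arterial and venous catheters. The next day, pressor responses to three angiotensin-I challenges (300 ng/kg iv) were recorded. Compound was then given orally and angiotensin-I challenges were repeated at set times. Percent inhibition is relative to the mean of the three baseline responses.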

Assay [2] concerns Rattus norvegicus. Put plainly: Plasma ANF Concentration in the Conscious Rat at a dose of 12.4 (p.o.) mg/kg at 2 h. In kind it is functional. The method in brief:
(§2)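 Male Sprague-Dawley rats (275-390 g) received femoral artery and vein catheters under ketamine (150 mg/kg)/acepromazine and recovered for 24 h, tethered, before study conscious. ratANF(99-126) was infused at 450 ng/kg/min iv for 5 h. Baseline blood was drawn at 60 min into the infusion, then compound was given po.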

In assay [3] the target is T1, Angiotensin-converting enzyme (Rattus norvegicus). In words: Compound was tested for plasma inhibition of Angiotensin I converting enzyme activity in the conscious rat. Expressed as Inhibition of AI pressor response at 2 hr at a dose of 12.4 mg/kg po. In kind it is organism-based. Further details: dose 12.4 mg/kg. The essentials: (§3)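 Male conscious normotensive Sprague-Dawley rats (275-390 g), given femoral arterial and venous catheters under methohexital sodium (75 mg/kg ip) anesthesia. Next day, pressor responses to three angiotensin-I challenges (300 ng/kg iv) recorded by direct arterial pressure. Compound then dosed orally, and AI challenge repeated at set times. Each post-dose response compared with the mean of the three baseline responses, giving % inhibition.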

The test system of assay [4] is Rattus norvegicus. Put plainly: Plasma ANF Concentration in the Conscious Rat at a dose of 12.4 (p.o.) mg/kg at 0.5 h. In kind it is functional. The method in brief:
as §2

In assay [5] the test system is Rattus norvegicus. In words: Plasma ANF Concentration in the Conscious Rat at a dose of 12.4 (p.o.) mg/kg at 1 h. It counts as functional. The essentials:
as §2

Assay [6] has as its target T1, Angiotensin-converting enzyme (Rattus norvegicus). In words: Compound was tested for plasma inhibition of Angiotensin I converting enzyme activity in the conscious rat. Expressed as Inhibition of AI pressor response at 4 hr at a dose of 12.4 mg/kg po. In kind it is organism-based. Further details: dose 12.4 mg/kg. The essentials:
as §3

Assay [7] shares this target. Put plainly: Compound was tested for plasma inhibition of Angiotensin I converting enzyme activity in the conscious rat. Expressed as Inhibition of AI pressor response at 1 hr at a dose of 12.4 mg/kg po. It counts as organism-based. Further details: dose 12.4 mg/kg. The essentials:
as §3

For assay [8], the system named is Rattus norvegicus. Put plainly: Plasma ANF Concentration in the Conscious Rat at a dose of 12.4 (p.o.) mg/kg at 4 h. In kind it is functional. The method in brief: as §2
The test system of assay [9] is Rattus norvegicus. In words: Plasma ANF Concentration in the Conscious Rat at a dose of 13.2(po)mg/kg at 4 h. It counts as functional. The method in brief: as §2
Assay [10] concerns the target T1, Angiotensin-converting enzyme (Rattus norvegicus). Put plainly: Compound was tested for plasma inhibition of Angiotensin I converting enzyme activity in the conscious rat. Expressed as Inhibition of AI pressor response at 4 hr at a dose of 13.2 mg/kg po. It counts as organism-based. Further details: dose 13.2 mg/kg. The method in brief:
as §1

Assay [11] has the same target. Put plainly: Compound was tested for plasma inhibition of Angiotensin I converting enzyme activity in the conscious rat. Expressed as Inhibition of AI pressor response at 1 hr at a dose of 13.2 mg/kg po. It counts as organism-based. Further details: dose 13.2 mg/kg. The essentials:
as §3

For assay [12], the system named is Rattus norvegicus. In words: Plasma ANF Concentration in the Conscious Rat at a dose of 13.2(po)mg/kg at 1 h. It counts as functional. The method in brief: as §2
Assay [13] deals with T1, Angiotensin-converting enzyme (Rattus norvegicus). In words: Compound was tested for plasma inhibition of Angiotensin I converting enzyme activity in the conscious rat. Expressed as Inhibition of AI pressor response at 2 hr at a dose of 13.2 mg/kg po. It counts as organism-based. Further details: dose 13.2 mg/kg. The essentials:
as §3

In assay [14] the test system is Rattus norvegicus. In words: Plasma ANF Concentration in the Conscious Rat at a dose of 13.2(po)mg/kg at 2 h. It counts as functional. The essentials: as §2
The target in assay [15] is T1, Angiotensin-converting enzyme (Rattus norvegicus). Put plainly: Compound was tested for plasma inhibition of Angiotensin I converting enzyme activity in the conscious rat. Expressed as Inhibition of AI pressor response at 6 hr at a dose of 13.2 mg/kg po. Further details: dose 13.2 mg/kg. It counts as organism-based. The method in brief:
as §1

Assay [16] has as its system Rattus norvegicus. Put plainly: Plasma ANF Concentration in the Conscious Rat at a dose of 13.2(po)mg/kg at 0.5 h. It counts as functional. The method in brief: as §2
Assay [17] addresses T1, Angiotensin-converting enzyme (Rattus norvegicus). Put plainly: Compound was tested for plasma inhibition of Angiotensin I converting enzyme activity in the conscious rat. Expressed as Inhibition of AI pressor response at 2 hr at a dose of 13 mg/kg po. It counts as organism-based. Further details: dose 13 mg/kg. The essentials: (§4)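 Male conscious normotensive Sprague-Dawley rats (275-390 g), fitted under methohexital (75 mg/kg ip) with femoral arterial and venous catheters for direct blood pressure. Next day, pressor responses to three angiotensin-I challenges (300 ng/kg iv) were recorded. Compound was then given po and AI challenge repeated at scheduled times. Each post-dose response was compared with the mean of the three initial responses.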

Assay [18] shares this target. Put plainly: Compound was tested for plasma inhibition of Angiotensin I converting enzyme activity in the conscious rat. Expressed as Inhibition of AI pressor response at 6 hr at a dose of 13 mg/kg po. In kind it is organism-based. Further details: dose 13 mg/kg. The method in brief: as §4
Assay [19] has the same target. In words: Compound was tested for plasma inhibition of Angiotensin I converting enzyme activity in the conscious rat. Expressed as Inhibition of AI pressor response at 4 hr at a dose of 13 mg/kg po. In kind it is organism-based. Further details: dose 13 mg/kg. The essentials: as §4
For assay [20] the target is unchanged. In words: Compound was tested for plasma inhibition of Angiotensin I converting enzyme activity in the conscious rat. Expressed as Inhibition of AI pressor response at 1 hr at a dose of 13 mg/kg po. In kind it is organism-based. Further details: dose 13 mg/kg. The essentials: as §4
Assay [21] shares this target. In words: Compound was tested for plasma inhibition of Angiotensin I converting enzyme activity in the conscious rat. Expressed as Inhibition of AI pressor response at 4 hr at a dose of 12 mg/kg po. It counts as organism-based. Further details: dose 12 mg/kg. The essentials:
as §3

Assay [22] has the same target. Put plainly: Compound was tested for plasma inhibition of Angiotensin I converting enzyme activity in the conscious rat. Expressed as Inhibition of AI pressor response at 6 hr at a dose of 12 mg/kg po. Further details: dose 12 mg/kg. In kind it is organism-based. The essentials: as §1
The target is the same in assay [23]. Put plainly: Compound was tested for plasma inhibition of Angiotensin I converting enzyme activity in the conscious rat. Expressed as Inhibition of AI pressor response at 2 hr at a dose of 12 mg/kg po. It counts as organism-based. Further details: dose 12 mg/kg. The method in brief:
as §3

Assay [24] shares this target. Put plainly: Compound was tested for plasma inhibition of Angiotensin I converting enzyme activity in the conscious rat. Expressed as Inhibition of AI pressor response at 1 hr at a dose of 12 mg/kg po. Further details: dose 12 mg/kg. It counts as organism-based. The method in brief: as §3

For orientation: inhibition means the share of the control response that was lost under treatment. A higher inhibition goes with strong suppression. In the case of `CCCCOC(=O)[C@H](Cc1ccc(O)cc1)NC(=O)C1(NC(=O)[C@H](SC(C)=O)C(C)C)CCCC1`, the inhibition is 72% in assay [1], 78% in assay [3], 70% in [6] and 76% in [7]. In addition, the Control with Rattus norvegicus [2] is 178%; in the assay with Rattus norvegicus [4] it was 131%; in the assay on Rattus norvegicus [5] it was 133%; in the assay on Rattus norvegicus [8], 185%.

Consider `COc1ccc(C[C@H](NC(=O)C2(NC(=O)[C@H](SC(C)=O)C(C)C)CCCC2)C(=O)OCc2cccnc2)cc1`, for which the Control in the assay on Rattus norvegicus [9] was found to be 332%; with Rattus norvegicus [12], 267%; in the assay with Rattus norvegicus [14] it was 260%; in the assay with Rattus norvegicus [16], 223%. The inhibition is 87% in assay [10], 99% in assay [11], 97% in assay [13] and 63% in assay [15].

`CCOC(=O)[C@H](Cc1ccc(O)cc1)NC(=O)C1(NC(=O)[C@H](SC(=O)C2CCCC2)C(C)C)CCCC1`: the inhibition in [17] was determined as 33%; in [18] it was 38%; in [19], 55%; in assay [20] it was 34%.

For `C=CCOC(=O)[C@H](Cc1ccc(O)cc1)NC(=O)C1(NC(=O)[C@H](SC(C)=O)C(C)C)CCCC1`, the inhibition in assay [21] came to 67%; in assay [22], 59%; in assay [23], 75%; in assay [24], 68%.
